CAL PDZ FP-1: CAL PDZ peptide-binding inhibitors, primary screen, biochemical, fluorescence polarization, Cer-tagged CAL PDZ, HTS | AID 504414, 2011 | purified CAL PDZ, TMR-peptide fluorescence polarization, 1 h | inhibition, % at 20 µM | hit rate 0.02% among 330,000;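 active = highest replicate inhibition of at least 40%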;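 also: plate controls were DMSO neutral control wells for no effect and unlabeled competitor peptide control wells for full effect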
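Test system: purified CerCALP PDZ construct; Compound dosing: one concentration, 20 µM compound; Also added: TMR-labelled reporter peptide T*-PRC34 bound in PDZ groove; Read-out: inhibition from polarization loss; Controls: unlabelled peptide and DMSO controls; Signal: FP readout, S and P plane fluorescence; Incubation: 1 h at RT.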
SR-BI uptake up: activators of SR-BI mediated DiI-HDL uptake, primary screen, ldlA[mSR-BI] CHO cells, DiI fluorescence; activation, % at 12.5 µM; hit rate 0.096% among 320,000; 3 h; 100 = double the neutral-control signal;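 active = mean replicate activation of at least 60% and every replicate at or above 60%; inconclusive = mean or all-replicate condition met, but not both; inactive = mean below 60% and not all replicates reaching 60%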;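 also: 0% = median plate neutral-control signal and 100% = twice that signal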
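Material: SR-BI-overexpressing, LDLR-lacking CHO cells | Dosing: Single compound concentration, delivered by pin transfer | Probe or stimulus: Labelled HDL, 10 µg/mL | Signal: Bottom-read cell fluorescence after medium removal, ex 550/em 595 nm | Schedule: 3 h, 37 °C | Evaluation: HDL uptake via cellular fluorescence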
SR-BI HDL uptake: inhibitors of SR-BI mediated HDL lipid uptake, primary screen, ldlA[mSR-BI] cells, fluorescence, single point; inhibition, % at 12.5 µM; ldlA[mSR-BI] CHO cells, DiI-HDL uptake fluorescence, 3 h; hit rate 0.96% among 320,000;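 active = mean replicate inhibition of at least 70% and a set share of replicates each scoring 70 or more; inconclusive = meets just one of the two criteria; inactive = fails both criteria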;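 also: 0% = median of neutral control wells and 100% = median of positive control wells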
CAL PDZ FP-2: untagged CAL PDZ binding inhibitors, primary screen, biochemical, fluorescence polarization, HTS | purified CAL PDZ, TMR-peptide fluorescence polarization, 1 h | hit rate 0.92% among 300,000 | Golgi-associated PDZ and coiled-coil motif-containing protein (Homo sapiens), Q9HD26 | inhibition, % at 24.9 µM;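 active = mean inhibition of at least 30% with at least half of replicates also reaching 30%; inconclusive = no clear call, values can overlap the other calls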;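 also: 0% = DMSO neutral control and 100% = excess unlabeled competitor peptide PRC23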
ATG4B inh: ATG4B protease inhibitors, primary screen, biochemical, fluorescence, uHTS. hit rate 0.51% among 340,000. Cysteine protease ATG4B (Homo sapiens), Q9Y4P1. inhibition, % at 8.33 µM. ATG4B cleavage of LC3-PLA2, NBD-HPC fluorescence, 1 h; in the data active = inhibition above about 40%
Target sequence (Q9Y4P1 whole entry, looked up): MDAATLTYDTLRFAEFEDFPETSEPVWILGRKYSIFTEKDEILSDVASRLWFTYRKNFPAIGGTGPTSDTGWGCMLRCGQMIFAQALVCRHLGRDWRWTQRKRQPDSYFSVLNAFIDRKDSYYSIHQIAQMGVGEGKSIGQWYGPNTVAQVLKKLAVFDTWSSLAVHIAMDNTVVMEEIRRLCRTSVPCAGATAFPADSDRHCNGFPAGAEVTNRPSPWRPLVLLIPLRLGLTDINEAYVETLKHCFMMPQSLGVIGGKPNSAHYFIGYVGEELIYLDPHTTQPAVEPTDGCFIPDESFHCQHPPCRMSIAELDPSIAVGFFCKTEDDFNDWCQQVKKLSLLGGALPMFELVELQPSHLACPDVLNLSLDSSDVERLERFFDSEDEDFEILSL
DiI quencher: DiI fluorescence quenching in cell-free counter-screen; shares compounds with SR-BI HDL uptake; cell-free DiI-HDL fluorescence quenching, 30 min; AC50, µM (titrated, usually from 35 µM), for the others: top-dose activity change, negative = quenching; hit rate 20% among 470; AID 540326;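 active = quenching, a falling signal, with AC50 below a set limit tied to the top valid dose, actives reach about 32 µM in these data; inconclusive = no clear call, values can overlap the other calls; inactive = rising signal, and the rest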
Active calls of the source: *; u = inconclusive; x = not tested or not shown. An excerpt weighted towards active compounds, which were near 2.3% of everything screened.

SMILES	CAL PDZ FP-1	SR-BI uptake up	SR-BI HDL uptake	CAL PDZ FP-2	ATG4B inh	DiI quencher
C=C(CN(C)C)C(=O)c1ccc(OC2OC(COC(C)=O)C(OC(C)=O)C(OC(C)=O)C2OC(C)=O)cc1 (configuration not stated)	0	-94	94*	4	5	-1%
O=C(/C=C/c1ccco1)Nc1cccc(NC(=O)/C=C/c2ccco2)n1	-3	-8	8	1	16	-6%
CC(C(=O)N1CCc2ccccc21)n1cnc2c1c(=O)n(C)c(=O)n2C (configuration not stated)	0	1	-1	0	2	x
CSc1ccc(/C=C(/NC(=O)c2ccco2)C(=O)N2CCCCCC2)cc1	0	-11	11	-7	-8	x
CC(=O)c1ccc(N2CCN(C(=O)/C=C/c3ccc(S(=O)(=O)NCc4ccco4)cc3)CC2)cc1	-1	-88	88*	3	-22	-3%
O=C(Nc1cccc(S(=O)(=O)N2CCOCC2)c1)C1CCN(S(=O)(=O)c2ccccc2)CC1	-1	-76	u	x	-15	6%
CN(C(=O)COC(=O)c1c2c(nc3ccccc13)/C(=C/c1cccc([N+](=O)[O-])c1)CCC2)C1CCS(=O)(=O)C1 (configuration not stated)	-3	-54	54	-1	-16	-7%
O=C(CN1CCN(C(C(=O)Nc2ccc(F)cc2)c2ccccc2)CC1)NC1CC1 (configuration not stated)	-1	21	-21	0	-3	x
COc1ccc(C(=O)N2CCN(c3ccc([N+](=O)[O-])c(NCCc4ccc(OC)c(OC)c4)c3)CC2)cc1	-1	-74	u	3	-5	3%
O=C(CNC(=O)c1ccc(Br)o1)NNC(=O)COc1ccccc1Cl	1	23	-23	-3	-7	x
CC(=O)Nc1ccc(S(=O)(=O)Nc2cc(C)c(-n3nc4ccccc4n3)cc2O)cc1	0	-93	93*	1	8	9.6µM*
CCOc1ccc2c(c1)-c1c(ssc1=S)C(C)(C)N2C(=O)c1ccco1	-1	-74	74*	0	-4	31µM*
COc1ccccc1/C=C\C(=O)NCC(=O)N/N=C/c1cccc(OC)c1O	-4	6	-6	1	-16	x
COc1ccc(NS(=O)(=O)c2cc([N+](=O)[O-])ccc2N/N=C\c2c(C)[nH]c3ccccc23)cc1	-1	-2	2	-2	4	x
Cc1cc(S(=O)(=O)NCC(C)C)ccc1OCC(=O)NCC1CCCO1 (configuration not stated)	1	2	-2	-3	-3	x
CC(C)[C@H](NC(=O)c1ccccc1)C(=O)OCc1nnc(-c2ccccc2)o1	0	14	-14	-5	0	x
C=CCN(CC=C)C(=O)COn1nnc2ccc(S(=O)(=O)N3CCOCC3)cc21	-1	-17	17	-3	0	-4%
CCc1ccc(-c2cc(C(=O)NN3CCOCC3)c3ccccc3n2)cc1	x	-39	39	-6	-8	x
CCC(C(=O)NC1CCCC1)N(C(=O)Cn1nnc(-c2ccc(OC)c(OC)c2)n1)c1cccc(O)c1 (configuration not stated)	-4	-28	28	-7	-9	0%
Cn1c(C(=O)N2CCCC2)cc2c(=O)n(C)c3ccccc3c21	-1	-2	2	x	16	x
O=C(c1ccc(-n2nc(C(F)(F)F)c3c2CCCC3)cc1)N1CCOCC1	-1	-79	79*	-2	7	-1%
Cc1cc(NC(=O)CN(C)CC(=O)Nc2ccc(Cl)cc2)no1	1	-6	6	x	-4	x
CCOC(=O)Nc1nc2ccc(Cn3cccc3)cc2[nH]1	-2	-2	2	11	0	x
